Source: PubChem (several laboratories)
Only some compounds are listed: those with a hit (about 3% of all), similar ones and a draw of the others.
H9c2 protect – protects H9c2 cardiomyocytes from peroxide injury; H2O2 injury protection, ATPLite, 2 h; protection from H2O2 cell death, % at 20 µM; 360,000 tested, 0.63% active; AID 588492;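 active = compounds giving at least 50% protection of heart cells from peroxide-induced death in the single-dose screen, raw or plate-pattern-corrected value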
SENP1 inh – blocks the human SENP1 SUMO protease catalytic domain | Q9P0U3 | recombinant SENP1 catalytic domain, CyPet-SUMO1-YPet FRET cleavage | inhibition, % at 10 µM | 360,000 tested, 0.21% active;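 active = inhibition at least 30% at 10 µM, raw YFP signal under a set limit, fluorescence ratio 0.5 to 1.5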
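Controls: no-enzyme wells low, DMSO-plus-enzyme wells high control. Test system: human recombinant His6-tagged SENP1 catalytic domain enzyme. Reagent: SFCypet-SUMO1-SFYpet FRET protein substrate, 25 nM final. Doses: one dose per compound, 10 µM, 0.5% DMSO. Detection: FRET, CFP and YFP emission. Timing: 50 min reaction at room temperature.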
Pemphigus Ab inh – inhibitors of pemphigus antibody binding to human desmoglein-3 | DSG3-coupled beads, scFv-anti-DSG3-GFP binding, flow cytometry; hits give low values | binding (percent of control), % at 10 µM | 310,000 tested, 0.48% active;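 active = binding more than 3 SD below its plate's average and above zero; inconclusive = below that plate limit but binding exactly zero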;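 note: hits lower antibody fragment binding to DSG3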
Target sequence (P32926 whole entry, looked up, the tested form may be a part): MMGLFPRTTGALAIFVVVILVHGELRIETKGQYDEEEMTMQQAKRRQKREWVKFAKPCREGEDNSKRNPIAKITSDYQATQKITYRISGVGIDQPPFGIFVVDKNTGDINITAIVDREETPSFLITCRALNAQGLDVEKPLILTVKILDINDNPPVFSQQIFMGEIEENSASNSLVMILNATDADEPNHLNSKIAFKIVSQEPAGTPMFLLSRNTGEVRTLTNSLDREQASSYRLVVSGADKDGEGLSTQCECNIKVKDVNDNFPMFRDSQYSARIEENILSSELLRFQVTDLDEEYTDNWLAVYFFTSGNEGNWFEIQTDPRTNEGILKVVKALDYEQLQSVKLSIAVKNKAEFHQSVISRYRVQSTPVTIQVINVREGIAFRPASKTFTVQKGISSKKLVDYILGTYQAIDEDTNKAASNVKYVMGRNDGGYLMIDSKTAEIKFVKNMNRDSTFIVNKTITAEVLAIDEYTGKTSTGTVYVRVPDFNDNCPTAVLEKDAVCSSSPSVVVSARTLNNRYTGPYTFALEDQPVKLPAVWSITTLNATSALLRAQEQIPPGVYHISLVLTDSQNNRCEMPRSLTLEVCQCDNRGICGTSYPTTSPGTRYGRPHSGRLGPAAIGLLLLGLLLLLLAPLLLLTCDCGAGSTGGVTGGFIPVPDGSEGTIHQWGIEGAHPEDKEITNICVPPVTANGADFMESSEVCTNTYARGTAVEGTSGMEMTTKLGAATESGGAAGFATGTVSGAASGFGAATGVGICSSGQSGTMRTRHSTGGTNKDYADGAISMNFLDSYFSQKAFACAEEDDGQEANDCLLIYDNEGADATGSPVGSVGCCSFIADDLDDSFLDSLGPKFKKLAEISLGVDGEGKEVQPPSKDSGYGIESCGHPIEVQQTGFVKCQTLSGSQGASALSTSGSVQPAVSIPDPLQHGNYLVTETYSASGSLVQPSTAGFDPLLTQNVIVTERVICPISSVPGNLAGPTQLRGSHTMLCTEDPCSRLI
Myeloid diff MLP – compounds promoting myeloid differentiation; ER-HoxA9 myeloid progenitors, lysozyme-GFP differentiation, flow cytometry; calls only at 10 µM; 360,000 tested, 1% active; AID 624256;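 active = normalized GFP-positive differentiation at or above the plate's own cutoff, the solvent-only control mean plus 3 SD; inconclusive = no clear call, values can overlap the other calls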;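 note: cells exposed to compound for four days before flow analysis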
HNF4A DNA FP – change in binding of human HNF4 alpha to DNA. HNF4a-FITC DNA binding, fluorescence polarization, 1 h. activity change, % at 10 µM. 360,000 tested, 0.3% active; in the data active = activity change above about 30%, passing the limit was not always enough
Granule exo inh – lytic granule exocytosis inhibition. 360,000 tested, 0.66% active. TALL-104 LAMP-1 surface exposure, flow cytometry; cells stimulated with thapsigargin and PMA. inhibition, % at 10 µM;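 active = inhibition above about 55%, limit read from the data; inconclusive = no clear call, values can overlap the other calls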
Myeloid diff – myeloid differentiation induction. calls only. 2,300 tested, 2% active. shares compounds with Myeloid diff MLP. ER-HoxA9 myeloid progenitors, GFP/Mac1 double-positive flow. AID 651706;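 active = share of green or green-and-red cells above 9 and 9% in run 1 or 4 and 3% in run 2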
GFP autofluor – flagged as fluorescent in myeloid differentiation counter-screen; shares compounds with Myeloid diff MLP; ER-HoxA9 myeloid progenitors, no estrogen, GFP autofluorescence flow cytometry; vehicle wells 0%, positive control 100%; fluorescence response, % (concentration not given with the values); 2,300 tested, 7.4% active; AID 651707;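 active = over 5% cells positive for green fluorescent reporter, or over 2% positive for both it and APC stain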
Large screens that a line does not name were inactive (follow-up assays come after a bar, where shown).

CCOc1ccc(NC(=S)N2c3ccccc3CC2C)cc1 (centres undefined)	none | Myeloid diff inactive | GFP autofluor inactive
CCOC(=O)c1ccccc1NC(=O)Cn1cnc2c(cnn2-c2ccccc2)c1=O	none | Myeloid diff inactive | GFP autofluor inactive
NNc1nc2cccnc2n(CCNc2ncc(C(F)(F)F)cc2Cl)c1=O	none | Myeloid diff inactive | GFP autofluor inactive
O=C(O)c1ccc(Cl)c(S(=O)(=O)Nc2ccc(OCc3ccccc3)cc2)c1	none | Myeloid diff inactive | GFP autofluor inactive
O=C(CN1C(=O)S/C(=C\c2ccc(O)cc2)C1=O)c1ccccc1	none | Myeloid diff inactive | GFP autofluor inactive
COc1ccc2c(c1)C=C([C@@H]1C[C@H]3CN(c4ccccc4)C(=O)[C@]34CCCN14)CO2	none
OCC[C@H]1NCc2cc(CO)cc(-c3ccccc3)c21	none | Myeloid diff inactive | GFP autofluor inactive
CC(=O)N1N=C(c2ccc(Cl)cc2)OC1c1ccc(C(C)C)cc1 (centres undefined)	none | Myeloid diff inactive | GFP autofluor inactive
CC1(C(=O)Nc2c(F)c(F)c(F)c(F)c2F)CC1(Br)Br (centres undefined)	none (no result: Pemphigus Ab inh)
O=C(Cc1ccccc1)NNC(=O)Nc1ccccc1	none
CCOC(=O)/C=C1\SCC(=O)N1CC(=O)NC1CCCCC1	Myeloid diff MLP active | Myeloid diff inactive | GFP autofluor inactive
COC(=O)NNC(=O)COc1ccc2ccccc2c1Br	none | Myeloid diff inactive | GFP autofluor inactive
CCCCC(O)(CCCC)C(=O)N/N=C(\C)c1ccc(Cl)cc1	none | Myeloid diff inactive | GFP autofluor inactive
CCOc1ccc(N2CC(C(=O)Nc3nnc(Cc4ccc(OC)cc4)s3)CC2=O)cc1 (centres undefined)	none
CCC(c1nnc(SCC(=O)NC23CC4CC(CC(C4)C2)C3)o1)N(C)C (centres undefined)	Myeloid diff MLP active | Myeloid diff inactive | GFP autofluor inactive
Cc1nnc(N2CCCC(C(=O)NCc3cccc(F)c3)C2)c2nn(-c3ccccc3)c(C)c12 (centres undefined)	none
O=C(Nc1cccc(NC(=O)c2nccc3ccccc23)c1)c1ccco1	Myeloid diff MLP active | Myeloid diff inactive | GFP autofluor inactive
Cc1ccc2c(c1)CCCN2C(=O)c1ccc2c(c1)OCO2	none | Myeloid diff inactive | GFP autofluor inactive
COc1ccc(CCN(C)CC(O)COc2ccc(C(C)=O)cc2OC)cc1OC (centres undefined)	none (no result: Pemphigus Ab inh)
COc1ccc(CC(=O)Nc2nc(-c3cc(OC)ccc3OC)cs2)cc1	none
O=C(O)c1cc2ncc(CCO)cn2n1	none
COc1ccccc1CNC(=O)c1cccs1	none
COC(=O)C1CN(C(=O)COc2ccc(C)c(C)c2)c2ccccc2O1 (centres undefined)	none
Cc1cc(=O)n2c3ccccc3n(CC(O)CN3CCCCC3)c2c1C#N (centres undefined)	Myeloid diff MLP active | Myeloid diff inactive | GFP autofluor inactive
CCOc1ccc(NC(=O)c2cn(-c3ccc(OCC)cc3)c(=O)c3cc(OC)c(OC)cc23)cc1	none (no result: Pemphigus Ab inh)
Cc1ccc(NC2=NCCCCC2)cc1C	Myeloid diff MLP active | Myeloid diff inactive | GFP autofluor inactive
COc1ccccc1C(=O)NCC(=O)N1CC=C(c2ccccc2)CC1	none
CC1CCCCC1NC(=O)C(=O)NCC1CCCO1 (centres undefined)	none | Myeloid diff inactive | GFP autofluor inactive
CC(=O)Nc1sc2c(c1-c1nc3ccccc3s1)CN(C(C)C)CC2	Myeloid diff MLP inconclusive
O=C1C=CN2CCOCC2C1 (centres undefined)	none
COc1cccc(Cn2cnc3c(N)c(C)c(C)cc32)c1	none | Myeloid diff inactive | GFP autofluor inactive
Cc1nc(SC(C)C(=O)NCC2CCCO2)c2cc(-c3ccccc3)sc2n1 (centres undefined)	Myeloid diff MLP active | Myeloid diff inactive | GFP autofluor 39
COc1ccc(-c2nnc(NC(=O)c3ccc(S(=O)(=O)N4COCC4(C)C)cc3)o2)cc1	none (no result: Pemphigus Ab inh) | Myeloid diff inactive | GFP autofluor 5.3
CCCN1CCC(N2CCN(c3cccc(C(F)(F)F)c3)CC2)CC1	Myeloid diff MLP active | Myeloid diff inactive | GFP autofluor inactive
CC1=C(C(=O)Nc2ccccc2Cl)C(c2ccc(N(C)C)cc2)NC(=O)N1 (centres undefined)	Myeloid diff MLP active | Myeloid diff inactive | GFP autofluor inactive
Cc1sc2ncnc(NCCc3ccc(S(N)(=O)=O)cc3)c2c1C	none | Myeloid diff inactive | GFP autofluor inactive
COc1ccc(NS(=O)(=O)c2cc(NC(=O)c3sccc3C)ccc2N2CCOCC2)cc1	Myeloid diff MLP active | Myeloid diff inactive | GFP autofluor inactive
Cc1ccc(NC(=O)COC(=O)CN2C(=O)NC3(CCCC3)C2=O)cc1F	none | Myeloid diff inactive | GFP autofluor inactive
O=C(Cn1nc(-c2ccccc2)c2ccccc2c1=O)Nc1ccc(F)cc1	none
O=C(COC(=O)c1ccc2ccccc2c1O)Nc1ccccc1	none
CCSc1nc(C2CC2)cc(-c2cccs2)c1C#N	none
CC1(C)Cc2c(cnn2-c2ccccc2)C(NC(=O)C2(C(N)=O)CC2)C1 (centres undefined)	Myeloid diff MLP active | Myeloid diff inactive | GFP autofluor inactive
COc1cc(-c2nnc(-c3ccc(S(=O)(=O)c4ccccc4)cc3)o2)cc(OC)c1OC	Pemphigus Ab inh inconclusive
Cc1ccc(N(C)S(=O)(=O)c2cccc(C(=O)Nc3ccc(N4CCOCC4)cc3)c2)cc1	Myeloid diff MLP active | Myeloid diff inactive | GFP autofluor inactive
C[C@H](CO)N1C[C@H](C)[C@H](CN(C)S(=O)(=O)c2ccc(C#N)cc2)OCc2cnnn2CCCC1=O	none
CCOc1ccc(N(C(=O)c2ccc(S(=O)(=O)N3CCCC3)cc2)C2C=CS(=O)(=O)C2)cc1 (centres undefined)	none
COc1ccc(C(C)(C)C)cc1NC(=O)CCCN1C(=O)CN(C)C1=O	none
Cc1ccc(Cn2c(=N)n(CC(O)c3ccco3)c3ccccc32)cc1 (centres undefined)	none
